This is an account of results in ChEMBL document CHEMBL3393056, “Identification of nicotinamide phosphoribosyltransferase (NAMPT) inhibitors with no evidence of CYP3A4 time-dependent inhibition and improved aqueous solubility” (Bioorg Med Chem Lett, 2015).

A short description of data set [1]: Cmax in rat at 5 mg/kg, po. Conditions: in vivo. Type of data set: ADME, organism-based. Also on record: dose 5 mg/kg, route oral. In a few lines: (§1)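 Male Sprague Dawley rats and male beagle dogs were dosed IV at 1 mg/kg or orally at 5 mg/kg. Plasma concentration–time profiles were followed. Each time point is the mean from three separate animals.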
Data set [2] is described as follows: Half life in rat at 1 mg/kg, iv. The format is ADME, organism-based. The arrangement: dose 1 mg/kg, route intravenous. Conditions: in vivo. In a few lines: as §1
Data set [3] in a line: Volume of distribution at steady state in rat at 1 mg/kg, iv. Type of data set: ADME, organism-based. Also on record: dose 1 mg/kg, route intravenous. The conditions noted are these: in vivo, read-out: Vdss. The method in brief: as §1
The nature of data set [4]: Clearance in rat at 1 mg/kg, iv. The format is ADME, organism-based. Also on record: dose 1 mg/kg, route intravenous. Conditions: in vivo. In a few lines:
as §1

A short description of data set [5]: AUC in rat at 5 mg/kg, po. The format is ADME, organism-based. Also on record: dose 5 mg/kg, route oral. Conditions: plasma. The method in brief:
as §1

A short description of data set [6]: Oral bioavailability in rat at 5 mg/kg. The format is ADME, organism-based. Conditions: in vivo. The method in brief: as §1
Data set [7] can be described thus: Half life in dog at 1 mg/kg, iv. Type of data set: ADME, organism-based, Canis lupus familiaris. The arrangement: dose 1 mg/kg, route intravenous. The conditions noted are these: in vivo. The method in brief: as §1
Data set [8] can be described thus: AUC in dog at 5 mg/kg, po. The format is ADME, organism-based, Canis lupus familiaris. The arrangement: dose 5 mg/kg, route oral. The conditions noted are these: plasma. The method in brief:
as §1

Data set [9] is described as follows: Oral bioavailability in dog at 5 mg/kg. Type of data set: ADME, organism-based, Canis lupus familiaris. Conditions: in vivo. In a few lines:
as §1

Data set [10] is described as follows: Cmax in dog at 5 mg/kg, po. Type of data set: ADME, organism-based, Canis lupus familiaris. Also on record: dose 5 mg/kg, route oral. The conditions noted are these: in vivo. The method in brief:
as §1

The nature of data set [11]: Clearance in dog at 1 mg/kg, iv. The format is ADME, organism-based, Canis lupus familiaris. Also on record: dose 1 mg/kg, route intravenous. Conditions: in vivo. The method in brief:
as §1

Data set [12] can be described thus: Volume of distribution at steady state in dog at 1 mg/kg, iv. The conditions noted are these: in vivo, read-out: Vdss. Type of data set: ADME, organism-based, Canis lupus familiaris. The arrangement: dose 1 mg/kg, route intravenous. In a few lines:
as §1

Consider `CC(C)CN1CCC([S@](=O)c2ccc(CNC(=O)c3cc4ccncc4o3)cc2)CC1`, for which the Cmax in data set [1] is 70 nM. In data set [2], this compound had a half-life of 0.93 h. The Vd in data set [3] came to 17 L/kg. In addition, in [4], the clearance was determined as 225 mL/min/kg. Besides, in [5], the AUC amounted to 0.27 µM·h. The bioavailability in [6] came to 31%.

`O=C(NCc1ccc(S(=O)(=O)c2cc(F)cc(F)c2)cn1)c1cc2ccncc2o1`: the Cmax in data set [1] came out at 1000 nM; in data set [10] it was 4700 nM. For the same compound, the half-life was 1 h in [2] and 4.7 h in data set [7]. For the same compound, the results for the AUC in [8] and in data set [5] were 33 µM·h and 3.3 µM·h, respectively. Besides, the Vd in data set [3] was 2 L/kg; in data set [12], 1.6 L/kg. In addition, the clearance in data set [4] is 40 mL/min/kg; in data set [11], 6.7 mL/min/kg. In addition, the figures for the bioavailability in [9] and in data set [6] were 115% and 61%, respectively.

Turning to `O=C(NCc1ccc([S@@](=O)c2cc(F)cc(F)c2)cn1)c1cc2ccncc2o1`, the Cmax in [1] is 1000 nM. Also, the half-life in data set [2] was 0.6 h. In addition, the Vd in data set [3] was 3 L/kg. The clearance in data set [4] amounted to 105 mL/min/kg. This compound returned an AUC in data set [5] of 1.2 µM·h. The bioavailability in data set [6] is 62%.

On to `CC(C)n1cc(S(=O)(=O)c2ccc(CNC(=O)c3cc4ccncc4o3)nc2)cn1`, for which the Cmax stood at 1500 nM in data set [1] and 8600 nM in [10]. For the same compound, the figures for the half-life in [2] and in data set [7] were 2.3 h and 1.5 h, respectively. Also, the AUC turned out to be 28 µM·h in data set [8] and 3 µM·h in data set [5]. In addition, the Vd came to 3.2 L/kg in data set [3] and 1 L/kg in data set [12]. Also, the clearance in data set [4] stood at 55 mL/min/kg; in data set [11], 9.8 mL/min/kg. Moreover, the results for the bioavailability in [9] and in data set [6] were 141% and 74%, respectively.

For orientation: Cmax means the maximum level reached in the sampled fluid or tissue. Usually half-life stands for the time needed for the level to fall by half in the phase considered. The low end stands for fast loss, the high end for slow loss. One may read the clearance as the volume of plasma or blood freed of the substance per unit of time. Higher therefore signals efficient removal. For orientation: AUC means concentration integrated over time. A low value points to less exposure.
